Bioassay records as filed in PubChem BioAssay.
The list is not random: actives were taken first. Their share in the collection is about 1.6%.
UBC9 SUMO inh: SUMOylation inhibition; AID 2006; inhibition, % at 35 µM; actives 0.36% (n = 290,000); HTRF SUMOylation assay, SAE1/SAE2 + UBC9, in vitro; P63279; in the data active = inhibition above about 50%, passing the limit was not always enough
JMJD2C inh: blocks human GASC-1 demethylase activity. inhibition, % at 2.35 µM. actives 0.069% (n = 330,000). GST-JMJD2C(1-420) H3K9me3 demethylation, DELFIA europium. Q9H3R0;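 active = more than half of a compound's replicate wells show inhibition beyond 50%, single wells judged on their own value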;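 note: signal counts dimethyl H3K9 product captured on neutravidin plate; 0% = median of DMSO wells and 100% = 0.3 times that DMSO median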
Target sequence (Q9H3R0 1-420 limits assumed): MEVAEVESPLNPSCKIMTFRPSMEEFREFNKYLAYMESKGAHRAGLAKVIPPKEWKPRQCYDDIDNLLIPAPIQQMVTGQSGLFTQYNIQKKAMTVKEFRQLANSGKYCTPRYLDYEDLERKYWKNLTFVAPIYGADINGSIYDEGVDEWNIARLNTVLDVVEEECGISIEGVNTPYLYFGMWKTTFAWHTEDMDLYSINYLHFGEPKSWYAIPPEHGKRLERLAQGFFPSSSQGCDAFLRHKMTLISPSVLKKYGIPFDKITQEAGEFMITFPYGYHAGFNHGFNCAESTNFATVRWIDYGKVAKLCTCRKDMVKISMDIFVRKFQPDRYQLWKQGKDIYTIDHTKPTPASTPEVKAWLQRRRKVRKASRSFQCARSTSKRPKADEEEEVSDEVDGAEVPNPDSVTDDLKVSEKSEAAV
GSTO1 inh: counter-screen for RBBP9 inhibitors: inhibitors of human GSTO1; P78417; recombinant GSTO1, activity-based probe fluorescence polarization; inhibition, % at 5.96 µM; actives 1.1% (n = 300,000);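 active = inhibition above the campaign mean inhibition plus 3 SD, cut at about 35% in these data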;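 note: 0% = GSTO1-1 with DMSO and 100% = wells lacking GSTO1-1 enzyme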
Target sequence (P78417 whole entry, looked up): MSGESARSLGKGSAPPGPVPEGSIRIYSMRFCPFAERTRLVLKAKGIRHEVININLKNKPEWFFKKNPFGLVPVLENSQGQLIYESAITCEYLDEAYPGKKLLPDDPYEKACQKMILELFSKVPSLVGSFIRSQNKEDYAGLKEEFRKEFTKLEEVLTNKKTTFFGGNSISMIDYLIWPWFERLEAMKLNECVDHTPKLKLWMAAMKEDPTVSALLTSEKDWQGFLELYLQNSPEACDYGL
Apaf1 inhib: blocks human Apaf-1 apoptosome activity. actives 0.71% (n = 330,000). reconstituted apoptosome caspase-3 activity, DEVD-Rh110 fluorescence. O14727. AID 489030. inhibition, % at 20 µM; active = inhibition of at least 40% at 20 µM;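 note: plate controls were DMSO wells for no effect and DEVD-CHO caspase inhibitor wells for full effect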
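System: Apoptosome proteins | Medium: Hepes pH 7.5 with detergent and BSA | Also added: Cytochrome c trigger plus (Z-DEVD)2-Rh110 caspase-3 substrate | Incubation: 30 min compound preincubation, 50 min activation, room temperature | Detection: Rhodamine 110 fluorescence at Ex 480/Em 540 nm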
TDP2 inh: blocks human TDP2 phosphodiesterase activity. O95551. actives 0.34% (n = 370,000). AID 720702. inhibition, % at 12.8 µM. recombinant TDP2, T5PNP hydrolysis, p-nitrophenol absorbance 415 nm;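 active = inhibition above the mean of all tested compounds plus 3 SD, set per campaign, cut at about 25% in these data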;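 note: 0% = DMSO with enzyme and 100% = buffer with substrate but no TDP2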
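Material: recombinant human TDP2; quantity: TDP2 enzyme at 120 nM final; medium: Tris-HCl pH 7.5 with MgCl2; compound: single concentration, 12.8 µM nominal, with 1% DMSO; incubation: 2 h enzyme incubation at 37 °C; signal: epi absorbance; measure: percent inhibition; benchmarks: high control without enzyme, low control DMSO plus TDP2; repeats: singlicate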
PAD4 inh: PAD4 (human) enzyme inhibition; recombinant PAD4, RCA probe fluorescence polarization; inhibition, % at 6.36 µM; actives 0.41% (n = 330,000);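 active = percent inhibition above a cutoff equal to the mean of all tested compounds plus 3 SD, cut at about 15% in these data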;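 note: 0% = PAD4 with RCA probe and DMSO and 100% = probe without PAD4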
TDP2 inh conf: confirmation of human TDP2 inhibitors. actives 22% (n = 1,100). shares compounds with TDP2 inh. AID 743263. recombinant human TDP2, absorbance read-out. inhibition, % at 12.8 µM; in the data active = inhibition above about 25%;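 note: 0% = vehicle with enzyme and 100% = no enzyme buffer only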
Numbers without * were called inactive; · = no result shown.

SMILES	UBC9 SUMO inh	JMJD2C inh	GSTO1 inh	Apaf1 inhib	TDP2 inh	PAD4 inh	TDP2 inh conf
COC1=CC(=O)c2nc(Cl)ccc2C1=O	·	·	·	·	85*	·	78*
Cn1c(=O)[nH]c(=O)c2c1nc(N1CCNCC1)n2Cc1ccccc1	11	0	4	-9	26*	0	5
O=C(Cn1c(=O)c2cccn2c2cccnc21)NCCCN1CCN(c2ccc(Cl)cc2)CC1	·	·	·	·	6	·	·
Nn1cnnc1N/N=C/c1cc(Br)cc(Br)c1O	-35	5	-20	10	54*	4	-5
Cc1ccc(-n2nc3c(=O)n(CCCC(=O)NCc4ccc(C)o4)nc(C)c3c2C)cc1	·	4	3	-8	25*	2	0
COc1ccc(CNCC#Cc2cccnc2)c(OC)c1	·	·	·	·	-3	·	·
Cc1c(Cc2ccccc2)c(=O)oc2cc(OCC(=O)NCC(O)c3ccccc3)ccc12 (stereo not drawn)	4	-1	0	20	30*	4	5
CSC1=NC(=O)/C(=C\c2cccc3ccccc23)S1	-3	·	-20	5	25*	-4	0
C=CCNC(=O)CN(C(=O)c1csc2ccc(Cl)cc12)c1cccc(Br)c1	·	·	·	·	4	·	·
C=CCSC1=N/C(=C\c2sccc2C)C(=O)S1	14	5	1	9	4	2	·
CC1(C)CC(=O)N(CC(=O)N2CCN(Cc3ccccc3)CC2)c2ccccc2S1(=O)=O	·	·	·	·	1	·	·
CC(C(=O)NC1CC(C)(C)NC(C)(C)C1)c1ccc([N+](=O)[O-])cc1 (stereo not drawn)	12	24	-5	-1	2	0	·
C/C(=N\NC(=O)CNC(=O)c1ccc(Br)cc1)c1ccco1	·	-3	0	-3	36*	1	-9
Oc1ccc(Cl)cc1CNc1cccc2cccnc12	66*	-13	35*	91*	32*	-2	5
COc1cccc(C2/C(=C(\O)c3ccc4c(c3)OCCO4)C(=O)C(=O)N2CC2CCCO2)c1 (stereo not drawn)	3	5	·	7	35*	·	3
C=CCN1[C@H](CO)[C@H](c2ccccc2)[C@@H]1C#N	·	·	·	·	2	·	·
C=CCN1C(=O)[C@@H](CC(=O)NCCCN2CCCC2=O)[C@]2(C(=O)OCC)CCCCC/C=C/12	·	·	·	·	-4	·	·
CCOc1ccc(NC(=O)CN(C)C(=O)c2ccccc2OCc2c(C)noc2C)cc1OCC	·	6	3	57*	26*	-2	10
CCc1ccccc1-c1cc(C(=O)OC)c2n(c1=O)CCC2	·	·	·	·	3	·	·
COC(=O)[C@]1(C)N[C@H](CN(C)C(=O)Nc2ccc(OC)cc2)[C@@H]2C(=O)N(C)C(=O)[C@@H]21	·	-53	·	-16	48*	-3	6
CCOC(=O)C(=O)C1=CN(Cc2ccccc2)C=C(C#N)C1	5	-4	25	33	27*	-12	11
COc1ccc(N2CCN(CCCNC(=O)CCOC(C)(C)C)CC2)cc1	·	·	·	·	-1	·	·
CCN(CC)S(=O)(=O)c1ccc(NS(=O)(=O)c2ccc(O)c([N+](=O)[O-])c2)cc1	8	2	17	2	1	-3	·
COc1cc(N)c2ncccc2c1OC	·	·	·	·	46*	·	10
O=C(Nc1ccccc1Br)C(=O)N1CCCC1	-12	-10	0	4	7	-2	·
SMILES	UBC9 SUMO inh	JMJD2C inh	GSTO1 inh	Apaf1 inhib	TDP2 inh	PAD4 inh	TDP2 inh conf
CC(C)(C)NC(=O)C(=O)NC(=O)c1c(F)cccc1Cl	16	6	1	-4	43*	-2	-5
COc1ccc(S[C@]2(C(=O)N3CCOCC3)CC(=O)N(C(=O)CCc3ccccc3)[C@@H]2c2ccc(OC)cc2)cc1	·	·	·	·	6	·	·
COc1ccc(NC(=O)c2ccc(NC(=O)C(C)C)cc2)c([N+](=O)[O-])c1	14	-4	-4	-23	-4	-4	·
CN1CCC(C)(C(=O)Nc2cccc(Oc3ccccc3)c2)C1 (stereo not drawn)	·	·	·	·	81*	·	3
COc1ccc(CCN(C)C(=O)C2CCCN(C3CCN(Cc4ccccc4)CC3)C2)cc1OC (stereo not drawn)	-1	10	2	1	32*	-4	9
Cc1ccc(C)c(NC(=O)CN(C)C(=O)c2cccc(S(=O)(=O)N3CCCC3)c2)c1	·	·	·	-2	-6	·	·
CN(Cc1ccccc1)S(=O)(=O)c1cccc(C(=O)OCc2ccc(C(F)(F)F)cc2)c1	·	·	·	·	1	·	·
Cc1[nH]n(-c2ccccc2)c(=O)c1/C=N/N1C(=O)c2ccc3c4c(ccc(c24)C1=O)CC3	11	0	10	5	28*	-12	-9
O=C(O)c1ccc(NS(=O)(=O)c2cc(Cl)ccc2Cl)cc1O	16	-2	5	8	29*	-2	9
O=C(COC(=O)c1nc(Cl)ccc1Cl)c1ccccc1Cl	·	1	-1	7	29*	3	0
Brc1cccc(OCCCNC2CCCC2)c1	10	-19	-5	8	26*	-6	-7
CC1=NN(c2ccccc2)C(=O)/C1=C\c1cc(C)n(C)c1C	6	-7	-2	10	-1	2	·
COc1ccc(/C=C2\SC(=Nc3ccccc3)NC2=O)cc1	7	-11	·	2	·	·	·
Cc1cccc(C(=O)Nc2cccc(NC(=O)c3ccccc3)c2)c1	0	15	-5	3	-14	-4	·
CCC(C)N1CC(C(=O)NC2CCCCC2)CC1=O (stereo not drawn)	19	-10	4	1	25*	0	-5
CCn1cc(C(=O)Nc2ncccc2O)c(=O)c2cc(F)c(N3CCN(C(=O)c4ccco4)CC3)cc21	10	0	-27	3	28*	0	-2
CN1CCN(C2=C(Cl)C(=O)c3ccccc3C2=O)CC1	·	·	·	·	69*	·	80*
COC(=O)[C@H](CC(C)C)N1Cc2nnn(Cc3ccccc3)c2-c2cc(F)ccc2S1(=O)=O	·	·	·	·	-4	·	·
CCC[C@H]1[C@@H](OC(=O)Oc2ccc([N+](=O)[O-])cc2)CC[C@@]23CCCN2C(=O)CCC[C@@H]13	·	·	·	·	7	·	·
C=CCN1C(=O)[C@@H](CC(=O)N2CCN(C(=O)C3CC3)CC2)[C@]2(C(=O)OCC)CCCCC/C=C/12	·	·	·	·	8	·	·
O=C(NCC1CCCO1)c1cccnc1Nc1ccccc1F (stereo not drawn)	-33	12	-2	-3	40*	1	6
O=C(NC(=S)Nc1ccccc1Cl)c1cncc(Br)c1	0	0	4	0	27*	-3	-4
